SMILES strings stand for the structures.

The source of these data is PMC3415686 (Bioorganic & medicinal chemistry letters, 2012).

One series addresses Bcr-Abl-T315I-Ba/F3 (Homo sapiens, UniProt P00519+P11274, T315I). The series is described as follows: Cellular antiproliferative activity on mutant Bcr-Abl-T315I-Ba/F3. Type of series: cell-based, murine. In outline: (§1)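 Murine pre-B Ba/F3 cells transformed with the Bcr-Abl oncogene were used for cellular Bcr-Abl inhibition. Transformed cells grow without interleukin-3 (IL-3). Untransformed parental Ba/F3 cells proliferate only when IL-3 is present.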

In another series the target is wt Bcr-Abl-Ba/F3 (Homo sapiens, UniProt P00519+P11274). Nature of the series: Cellular antiproliferative activity on wt Bcr-Abl-Ba/F3. Type of series: cell-based, murine. Particulars: for antiproliferative activity against wild-type Bcr-Abl (in words): Ba/F3 cells transformed with Bcr-Abl. The method, boiled down:
as §1

A further series concerns wt-Ba/F3. Nature of the series: Cytotoxicity on wt. Type of series: cell-based, murine. In outline:
as §1

A short description of series [1]: Pharmacokinetics following oral and intravenous delivery. It counts as in vivo, rats. Particulars: rat. The method, boiled down:
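Rats were dosed with the test compound orally and intravenously; the oral dose was 2 mg/kg. Serum drug levels were followed to derive oral bioavailability (%F), half-life, Cmax and clearance.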

A further series relates to panel of 353 kinases. Nature of the series: KINOMEscan kinase selectivity profiling. It counts as binding. Particulars: 10 μM. The method, boiled down:
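KINOMEscan competition binding screen with the test compound at 10 μM against 353 kinases. Hits were kinases with an Ambit score below 10% of the DMSO control. S(10) is the number of kinases scoring below ten divided by the total number of kinases tested at that concentration.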

For the compound `CCN1CCN(Cc2ccc(NC(=O)Nc3cccc(-c4ccc5nc(NC(=O)C6CC6)sc5n4)c3)cc2C(F)(F)F)CC1` [Compound 32], the “improved activity on T315I Bcr-Abl (urea linkage)” value at Bcr-Abl-T315I-Ba/F3 (urea linkage in place of amide) was 5–10 fold. Moreover, the “improved activity on wild-type Bcr-Abl (urea linkage)” value on wt Bcr-Abl-Ba/F3 (urea linkage in place of amide) was 5–10 fold. In addition, the “increased cytotoxicity towards parental Ba/F3 cells (urea linkage)” value in the series on wt-Ba/F3 (urea linkage in place of amide) is listed as “approximately 5 fold”.

With `Cc1cn(-c2cc(NC(=O)c3cccc(-c4ccc5nc(NC(=O)C6CC6)sc5n4)c3)cc(C(F)(F)F)c2)cn1` [Compound 26], the “AUC (%extrapolated)” value in series [1] (IV 1 mg/kg) is given as 8.7%; in series [1] (PO 2 mg/kg), 21%. Further, the time of peak concentration (Tmax) in series [1] (serum, iv, 1 mg/kg) stood at 8.4 min; in series [1] (serum, po, 2 mg/kg), 66 min. Moreover, the “S(10) score (kinases inhibited below a score of ten / total kinases tested)” value in the series on panel of 353 kinases was 0.36.

For the compound `CCN1CCN(Cc2ccc(NC(=O)c3ccc(C)c(-c4ccc5nc(NC(=O)C6CC6)sc5n4)c3)cc2C(F)(F)F)CC1` [Compound 27], on wt Bcr-Abl-Ba/F3, the “antiproliferative activity against wild-type Bcr-Abl (in words)” value was “exceptionally potent”.

`CCN1CCN(Cc2ccc(NC(=O)c3cccc(-c4ccc5nc(NC(=O)C6CC6)sc5n4)c3)cc2C(F)(F)F)CC1` [Compound 22]: at Bcr-Abl-T315I-Ba/F3 (relative to 11), the “improvement in cellular antiproliferative activity relative to 11 against T315I-Bcr-Abl” value is on record as roughly 6 fold. Moreover, the EC50 on wt Bcr-Abl-Ba/F3 (read-out: Cellular antiproliferative activity (EC50, μM) Bcr-Abl (wt), wt Bcr-Abl-Ba/F3) came out at 0.098 µM. Also, the “AUC (%extrapolated)” value in series [1] (IV 1 mg/kg) was 35.3%; in series [1] (PO 2 mg/kg) it was 35%. Further, the Tmax was 4.8 min in series [1] (serum, iv, 1 mg/kg) and 162 min in series [1] (serum, po, 2 mg/kg). In addition, the clearance in series [1] (serum, iv, 1 mg/kg) was determined as 13 mL/min/kg. The “decrease in cytotoxicity against parental Ba/F3 cells relative to 11” value in the series on wt-Ba/F3 (relative to 11) is listed as 3 fold. The “S(10) score (kinases inhibited below a score of ten / total kinases tested)” value in the series on panel of 353 kinases came to 0.10.

On to `O=C(Nc1ccc(N2CCNCC2)c(C(F)(F)F)c1)c1cccc(-c2ccc3nc(NC(=O)C4CC4)sc3n2)c1` [Compound 24], for which, at wt Bcr-Abl-Ba/F3 (relative to 22, cell line not given), the “loss of cellular activity relative to 22” value is recorded as “approximately 10 fold”.

For the compound `Nc1nc2ccc(-c3cccc(C(=O)Nc4cccc(C(F)(F)F)c4)c3)nc2s1` [Compound 9a], the “antiproliferative activity against T315I-Bcr-Abl (in words)” value on Bcr-Abl-T315I-Ba/F3 (Ba/F3 cells transformed with T315I-Bcr-Abl) is reported as “did not display antiproliferative activity”. Further, at wt Bcr-Abl-Ba/F3, the “antiproliferative activity against wild-type Bcr-Abl (in words)” value is “did not display antiproliferative activity”.

With `Cc1cn(-c2cc(NC(=O)Nc3cccc(-c4ccc5nc(NC(=O)C6CC6)sc5n4)c3)cc(C(F)(F)F)c2)cn1` [Compound 33], the “reduction in cellular activity against T315I-Bcr-Abl compared to 22” value on Bcr-Abl-T315I-Ba/F3 (compared to 22) is listed as roughly 4 fold.
